Screening data from PubChem BioAssay.
A selection: hits, their analogues and other compounds. The true share with any hit is near 2.7%.
OX1R antag-1 = OX1R (human) antagonism. OX1R-expressing cells, FRET antagonist read-out. inhibition, % at 6.6 µM. 330,000 tested, 1.8% active. O43613; in the data active = inhibition mostly above about 38%, no sharp cut-off; inactive = mostly below about 40%
CHO parental Ca = counter-screen for OX1R antagonists: effect in parental CHO cells; parental CHO-K1, ATP-induced calcium, Fluo-8 fluorescence; inhibition, % at 5.6 µM; 330,000 tested, 0.63% active; AID 463079;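 active = inhibition above that plate's mean sample inhibition plus 3 SD, cut at about 26% in these data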
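Assay system – parental CHO cells · Reagent – ATP stimulus · Detection – intracellular calcium via Fluo-8 no-wash fluorescent dye · Evaluation – percent inhibition of ATP-evoked calcium rise, normalized to controls · Controls – ATP wells versus no-ATP DMSO wells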
V1R ag counter = activates human V1a receptor in oxytocin agonist counter-screen | P37288 | CHO-V1R cells, Fluo-8 calcium fluorescence, agonist mode; 0% DMSO, 100% 3 nM vasopressin | activation, % at 3 µM | 320,000 tested, 0.25% active;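 active = activation above the mean activation of all tested compounds plus 3 SD, per screening run, cut at about 20% in these data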;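 also: signal is peak over basal fluorescence ratio across a 100 second FLIPR read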
Target sequence (P37288 whole entry, looked up): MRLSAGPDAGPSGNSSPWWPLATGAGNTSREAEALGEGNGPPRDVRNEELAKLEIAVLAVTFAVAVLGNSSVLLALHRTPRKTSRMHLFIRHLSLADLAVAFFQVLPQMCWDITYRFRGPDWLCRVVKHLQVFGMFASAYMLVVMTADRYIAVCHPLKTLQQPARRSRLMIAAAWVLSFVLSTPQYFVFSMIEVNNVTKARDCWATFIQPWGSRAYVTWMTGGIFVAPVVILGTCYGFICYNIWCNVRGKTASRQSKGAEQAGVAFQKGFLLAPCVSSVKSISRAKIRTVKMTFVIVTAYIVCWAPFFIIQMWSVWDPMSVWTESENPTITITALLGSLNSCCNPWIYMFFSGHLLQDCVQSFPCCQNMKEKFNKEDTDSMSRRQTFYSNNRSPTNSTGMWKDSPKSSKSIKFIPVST
OXTR potentiator = human OXTR potentiation; 320,000 tested, 0.061% active; P30559; AID 2445; activation, % at 3 µM; CHO-OTR cells, Fluo-8 calcium fluorescence, potentiator mode; 0% = oxytocin EC15, 100% = EC100;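 active = activation above that plate's cutoff, the mean activation of tested compounds plus 3 SD, cut at about 6.6% in these data, passing the limit was not always enough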
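Dosing: Single dose, 3.0 µM nominal final compound concentration | Material: Human OTR in CHO cells | Technique: Kinetic Fluo-8 calcium fluorescence | Benchmarks: EC15 oxytocin alone as 0%, 75 nM oxytocin as 100% | Probe or stimulus: Oxytocin at about EC15, sub-maximal agonist stimulus | Incubation: Compound 6 min at room temperature before oxytocin, 100 s read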
OXTR ag = agonists of human oxytocin receptor | CHO-OTR cells, Fluo-8 calcium fluorescence; normalized: DMSO 0%, oxytocin 100% | activation, % at 3 µM | 320,000 tested, 0.32% active;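 active = activation above the mean of all tested compounds plus 3 SD, cutoff set per screening run, cut at about 20% in these data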;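 also: peak over basal fluorescence ratio from a 100 s FLIPR kinetic read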
OX1R antag-2 = human HCRTR1 antagonism; O43613; CHO/OX1R cells, Fluo-8 calcium fluorescence, orexin A; inhibition, % at 5 µM; 330,000 tested, 0.43% active; AID 434989;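 active = inhibition above its plate's threshold, mean inhibition of all tested compounds on the plate plus 3 SD, cut at about 37% in these data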
A number is an active result.

For O=C(NCc1cccs1)c1cc(-c2ccccc2)nc2ccccc12 the results were OX1R antag-1 inactive, CHO parental Ca inactive, V1R ag counter inactive, OXTR potentiator inactive, OXTR ag inactive and OX1R antag-2 inactive.
`Cc1cnc(C(=O)OCC(=O)c2ccc[nH]2)cn1` gave OX1R antag-1 inactive, CHO parental Ca inactive, V1R ag counter inactive, OXTR potentiator inactive, OXTR ag inactive and OX1R antag-2 inactive.
For CC1CCN(C(=O)COC(=O)CSc2ccc(C(N)=O)cc2[N+](=O)[O-])CC1 the results were OX1R antag-1 63, CHO parental Ca inactive, V1R ag counter inactive, OXTR potentiator inactive, OXTR ag inactive and OX1R antag-2 inactive.
O=C(COC(=O)/C=C/C(=O)N1CCN(c2ccccc2)CC1)NC(c1ccccc1)c1ccccc1 was read as OX1R antag-1 inactive, CHO parental Ca inactive, V1R ag counter inactive, OXTR potentiator inactive, OXTR ag inactive and OX1R antag-2 inactive.
CC(=O)NNC(=O)c1cc2sccc2s1 was read as OX1R antag-1 inactive, CHO parental Ca inactive, V1R ag counter inactive, OXTR potentiator inactive, OXTR ag inactive and OX1R antag-2 inactive.
`CC(=C/c1ccccc1)/C=N/NC(=O)c1cccs1` gave OX1R antag-1 inactive, CHO parental Ca inactive, V1R ag counter inactive, OXTR potentiator inactive, OXTR ag inactive and OX1R antag-2 inactive.
Screening COc1ccc2c(c1)c(-c1csc(N)n1)c(C)n2C returned OX1R antag-1 46, CHO parental Ca inactive, V1R ag counter inactive, OXTR potentiator inactive, OXTR ag inactive and OX1R antag-2 inactive.
For CC(OC(=O)c1n[nH]c2ccccc12)C(=O)Nc1ccccc1[N+](=O)[O-] (configuration not stated) the results were OX1R antag-1 35.7, CHO parental Ca inactive, V1R ag counter inactive, OXTR potentiator inactive, OXTR ag inactive and OX1R antag-2 inactive.
For CC(=O)N1c2ccc(S(=O)(=O)NCC3CCC(C(=O)NCc4ccccc4)CC3)cc2CC1C (configuration not stated) the results were OX1R antag-1 inactive, CHO parental Ca inactive, V1R ag counter inactive, OXTR potentiator inactive, OXTR ag inactive and OX1R antag-2 inactive.
COc1cccc(NC(=O)n2ncc3c(C)cccc32)c1 was read as OX1R antag-1 inactive, CHO parental Ca inactive, V1R ag counter inactive, OXTR potentiator inactive, OXTR ag inactive and OX1R antag-2 inactive.
Screening O=C(Nc1ccc(C(=O)NCCCN2CCCCC2)cc1)C1=CSCCO1 returned OX1R antag-1 inactive, CHO parental Ca inactive, V1R ag counter inactive, OXTR potentiator inactive, OXTR ag inactive and OX1R antag-2 inactive.
`COc1ccc(-c2csc(NC(=O)c3ccccc3F)c2C(=O)O)cc1` gave OX1R antag-1 inactive, CHO parental Ca inactive, V1R ag counter inactive, OXTR potentiator inactive, OXTR ag inactive and OX1R antag-2 inactive.
Screening COC(=O)c1c(C)[nH]c(C(=O)C(C)OC(=O)C2CC(=O)N(c3ccc(C)cc3)C2)c1C (configuration not stated) returned OX1R antag-1 inactive, CHO parental Ca 46.1, V1R ag counter inactive, OXTR potentiator inactive, OXTR ag inactive and OX1R antag-2 65.8.
Screening C#CCOc1ccc(CNC[C@H]2O[C@@H](n3cnc4c(N)ncnc43)[C@H](O)[C@@H]2O)cc1 returned OX1R antag-1 inactive, CHO parental Ca inactive, V1R ag counter inactive, OXTR potentiator inactive, OXTR ag inactive and OX1R antag-2 inactive.
c1ccc(C[n+]2csc3ccccc32)cc1 was read as OX1R antag-1 inactive, CHO parental Ca 29, V1R ag counter inactive, OXTR potentiator inactive, OXTR ag inactive and OX1R antag-2 inactive.
For COc1ccccc1CNC(=S)Nc1ccc(S(N)(=O)=O)cc1 the results were OX1R antag-1 inactive, CHO parental Ca inactive, V1R ag counter inactive, OXTR potentiator inactive, OXTR ag inactive and OX1R antag-2 inactive.
